In paper PMC9055986 (RSC Advances, 2020):

What was measured:
[1] = target: PARP-1 (Homo sapiens, UniProt P09874); experiment: In vitro PARP-1 inhibitory assay; format: biochemical; settings: IC50 (nM), in vitro inhibitory activity against PARP-1; mean ± S.E.M., n = 3
[2] = test system: MCF-7 cells; experiment: Cell cycle analysis; format: cell-based; settings: for cell cycle arrest: MCF-7 cell line, in words; for DNA content% % G0–G1 / DNA content% % G2–M / DNA content% % Pre G1 / DNA content% % S: MCF-7 cells, 10 μg mL^−1, 24 h
[3] = test system: MCF-7 cells; experiment: Annexin V-FITC apoptosis assay; format: cell-based; settings: 2.5 μM, 24 h, Annexin V and PI double staining
Summary of the method: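 MCF-7 cells exposed to test compound (2.5 μM) for 24 h, then double-stained with Annexin V-FITC and propidium iodide. Stained cells were detected by flow cytometry, and the percentage of apoptotic cells was determined.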

Sequence of PARP-1 (P09874 whole entry): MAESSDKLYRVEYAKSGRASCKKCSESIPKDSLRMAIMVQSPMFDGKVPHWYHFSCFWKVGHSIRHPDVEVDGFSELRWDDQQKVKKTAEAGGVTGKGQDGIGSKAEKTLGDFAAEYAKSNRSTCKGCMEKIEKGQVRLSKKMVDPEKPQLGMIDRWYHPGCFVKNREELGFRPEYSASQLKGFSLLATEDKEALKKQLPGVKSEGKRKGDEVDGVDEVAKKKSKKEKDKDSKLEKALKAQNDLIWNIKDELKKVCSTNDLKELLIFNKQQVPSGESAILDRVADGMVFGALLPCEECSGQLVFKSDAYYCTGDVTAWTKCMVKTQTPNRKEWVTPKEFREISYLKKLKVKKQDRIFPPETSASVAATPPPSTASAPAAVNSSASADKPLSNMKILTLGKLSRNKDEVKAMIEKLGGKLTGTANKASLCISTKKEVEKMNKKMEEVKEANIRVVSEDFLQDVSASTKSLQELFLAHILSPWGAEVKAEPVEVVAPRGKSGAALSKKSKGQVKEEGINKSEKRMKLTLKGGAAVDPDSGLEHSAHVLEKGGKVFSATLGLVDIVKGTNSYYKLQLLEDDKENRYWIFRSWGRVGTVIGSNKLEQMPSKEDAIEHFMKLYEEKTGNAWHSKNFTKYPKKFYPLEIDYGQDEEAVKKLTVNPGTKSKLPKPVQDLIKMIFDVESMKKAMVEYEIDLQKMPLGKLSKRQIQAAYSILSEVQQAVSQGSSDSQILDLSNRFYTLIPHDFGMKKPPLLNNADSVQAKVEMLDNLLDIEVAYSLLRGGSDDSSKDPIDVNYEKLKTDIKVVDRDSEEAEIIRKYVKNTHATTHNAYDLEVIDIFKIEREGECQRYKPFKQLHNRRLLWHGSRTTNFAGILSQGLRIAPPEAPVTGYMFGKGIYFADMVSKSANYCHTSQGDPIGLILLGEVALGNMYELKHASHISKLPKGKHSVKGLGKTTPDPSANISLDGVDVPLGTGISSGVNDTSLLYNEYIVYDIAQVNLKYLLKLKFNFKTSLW

| IC50 [1] | SMILES | cell cycle arrest [2] | DNA content% % G0–G1 [2] | DNA content% % G2–M [2] | DNA content% % Pre G1 [2] | DNA content% % S [2] | Apoptosis Total [3] |
| --- | --- | --- | --- | --- | --- | --- | --- |
| 64.7 ± 3.38 nM | CC(=O)c1ccc(NC(=O)Cn2c(=S)n(-c3ccccc3)c(=O)c3ccccc32)cc1 [Compound 6b, N-(4-Acetylphenyl)-2-(4-oxo-3-phenyl-2-thioxo-3,4-dihydroquinazolin-1(2H)-yl)acetamide] | – | – | – | – | – | – |
| 45.6 ± 2.86 nM | COc1ccccc1C=NNc1nc2ccccc2c(=O)n1-c1ccccc1 [Compound 13c, 2-(2-(2-Methoxybenzylidene)hydrazinyl)-3-phenylquinazolin-4(3H)-one] | – | – | – | – | – | – |
| 39.1 ± 3.89 nM | COC(=O)c1ccc(NC(=O)CNNc2nc3ccccc3c(=O)n2-c2ccccc2)cc1 [Compound 12a, Methyl 4-(2-(2-(4-oxo-3-phenyl-3,4-dihydroquinazolin-2-yl)hydrazinyl)acetamido)benzoate] | cell growth arrest at the G2/M phase | 38.51% | 38.06% | 26.55% | 23.43% | – |
| 44.2 ± 3.12 nM | O=c1c2ccccc2nc(NN=Cc2ccc(O)cc2)n1-c1ccccc1 [Compound 13b, 2-(2-(4-Hydroxybenzylidene)hydrazinyl)-3-phenylquinazolin-4(3H)-one] | – | – | – | – | – | – |
| 56 ± 2.95 nM | COC(=O)c1ccc(NC(=O)Cn2c(=S)n(-c3ccccc3)c(=O)c3ccccc32)cc1 [Compound 6a, Methyl 4-(2-(4-oxo-3-phenyl-2-thioxo-3,4-dihydroquinazolin-1(2H)-yl)acetamido)benzoate] | – | – | – | – | – | – |
| – | CN[C@@H]1C[C@H]2O[C@@](C)([C@@H]1OC)n1c3ccccc3c3c4c(c5c6ccccc6n2c5c31)C(=O)NC4 [Stauroporine, reference compound] | – | 37.19% | 36.59% | – | 26.22% | 31.74% |
| 32.5 ± 2.64 nM | COc1ccc(-c2cc(-c3ccc(NC(=O)CSc4nc5ccccc5c(=O)n4-c4ccccc4)cc3)nc(N)c2C#N)cc1 [Compound 8a, N-(4-(6-Amino-5-cyano-4-(4-methoxyphenyl)pyridin-2-yl)phenyl)-2-((4-oxo-3-phenyl-3,4-dihydroquinazolin-2-yl)thio)acetamide] | – | – | – | – | – | – |
| 27.9 ± 3.45 nM | NS(=O)(=O)c1ccc(NC(=O)CNNc2nc3ccccc3c(=O)n2-c2ccccc2)cc1 [Compound 12c, 2-(2-(4-Oxo-3-phenyl-3,4-dihydroquinazolin-2-yl)hydrazinyl)-N-(4-sulfamoylphenyl)-acetamide] | cell growth arrest at the G2/M phase | 43.28% | 23.49% | 19.31% | 33.23% | – |
